This passage reports Activity results from ChEMBL document CHEMBL3232828, “A potential CARB-pharmacophore for antineoplastic activity: part 1” (2014).

SMILES strings stand for the structures.

Common to all, as to assay type: functional
Assay [1] deals with A549. The assay can be described thus: Cytotoxicity against hormone-independent human A549 cells at 8 mM after 12 hrs by CCK-8 assay. In a few lines: (§1)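 A549 adherent cells in DMEM with FBS and penicillin-streptomycin at 37 °C, 5% CO2. Seeded at 1 × 10^4 cells/well and attached for 12 h. Compound applied for 12 h, followed by 3 h in serum-free medium with 10% CCK-8. OD at 450 nm. Viability expressed as 100 × (S−B)/(K−B) relative to untreated cells.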
(Tetrazolium dyes change colour on reduction, which living cells bring about.)

Assay [2] deals with MCF7. The assay can be described thus: Cytotoxicity against hormone-dependent human MCF7 cells at 6 mM after 12 hrs by CCK-8 assay. In a few lines: (§2)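 MCF-7 monolayers grown in DMEM plus FBS and penicillin-streptomycin (37 °C, 5% CO2), plated 5 × 10^4 cells/well 12 h before dosing. Exposure 12 h at the listed concentration. Viability measured by WST-8 (CCK-8) reduction: 10% CCK-8 in serum-free medium, 3 h, absorbance 450 nm. Viability% = 100 × (sample−blank)/(control−blank).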

Assay [3] concerns A549. The experiment in a line: Cytotoxicity against hormone-independent human A549 cells at 6 mM after 12 hrs by CCK-8 assay. In a few lines:
as §1

For assay [4], the system named is LoVo. The assay can be described thus: Cytotoxicity against hormone-independent human LoVo cells at 8 mM after 12 hrs by CCK-8 assay. In a few lines: (§3)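 For LoVo colorectal adenocarcinoma cells, cultured in DMEM supplemented with FBS and penicillin-streptomycin (37 °C, 5% CO2), 2.5 × 10^4 cells/well were plated 12 h ahead, then treated 12 h. Read-out: CCK-8 (10% in serum-free medium, 3 h), absorbance 450 nm. Percent viability = 100 × (S−B)/(K−B) using blank and control wells.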

Assay [5] deals with HeLa. The experiment in a line: Cytotoxicity against hormone-dependent human HeLa cells at 4 mM after 12 hrs by CCK-8 assay. The method in brief: (§4)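 HeLa cells (adherent) in F-12K medium with fetal bovine serum and penicillin-streptomycin, 37 °C, 5% CO2. Seeded at 1 × 10^4 cells/well and allowed to form a monolayer for 12 h. Treated 12 h at the stated concentration. Medium then replaced with serum-free medium containing 10% CCK-8 for 3 h. OD read at 450 nm. Viability% = 100 × (S−B)/(K−B) against blank and untreated control.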

For assay [6], the system named is A549. The assay can be described thus: Cytotoxicity against hormone-independent human A549 cells at 4 mM after 12 hrs by CCK-8 assay. The method in brief: as §1
The subject of assay [7] is K562. The experiment in a line: Cytotoxicity against human K562 cells at 4 mM after 12 hrs by CCK-8 assay. The method in brief: (§5)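 Suspension K562 cells maintained in RPMI 1640 with FBS and penicillin-streptomycin at 37 °C, 5% CO2. Seeded at 2 × 10^4 cells/well and exposed 12 h at the given concentration. Then incubated 3 h with 10% CCK-8 in serum-free medium. OD 450 nm. Viability% = 100 × (S−B)/(K−B) versus blank and untreated control.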

Assay [8] has as its system LoVo. The experiment in a line: Cytotoxicity against hormone-independent human LoVo cells at 4 mM after 12 hrs by CCK-8 assay. The method in brief:
as §3

Assay [9] relates to HeLa. The experiment in a line: Cytotoxicity against hormone-dependent human HeLa cells at 6 mM after 12 hrs by CCK-8 assay. The method in brief:
as §4

Assay [10] relates to HeLa. The assay can be described thus: Cytotoxicity against hormone-dependent human HeLa cells at 2 mM after 12 hrs by CCK-8 assay. The method in brief:
as §4

In assay [11] the test system is K562. The assay can be described thus: Cytotoxicity against human K562 cells at 2 mM after 12 hrs by CCK-8 assay. In a few lines:
as §5

The test system of assay [12] is MCF7. The assay can be described thus: Cytotoxicity against hormone-dependent human MCF7 cells at 4 mM after 12 hrs by CCK-8 assay. The method in brief: as §2
Assay [13] concerns A549. The assay can be described thus: Cytotoxicity against hormone-independent human A549 cells at 2 mM after 12 hrs by CCK-8 assay. In a few lines: as §1
The test system of assay [14] is MCF7. The assay can be described thus: Cytotoxicity against hormone-dependent human MCF7 cells at 8 mM after 12 hrs by CCK-8 assay. The method in brief:
as §2

The subject of assay [15] is LoVo. The experiment in a line: Cytotoxicity against hormone-independent human LoVo cells at 6 mM after 12 hrs by CCK-8 assay. In a few lines: as §3
The subject of assay [16] is HeLa. The experiment in a line: Cytotoxicity against hormone-dependent human HeLa cells at 8 mM after 12 hrs by CCK-8 assay. In a few lines:
as §4

The subject of assay [17] is K562. The experiment in a line: Cytotoxicity against human K562 cells at 8 mM after 12 hrs by CCK-8 assay. The method in brief: as §5
Assay [18] has as its system MCF7. The experiment in a line: Cytotoxicity against hormone-dependent human MCF7 cells at 2 mM after 12 hrs by CCK-8 assay. In a few lines:
as §2

For assay [19], the system named is LoVo. The experiment in a line: Cytotoxicity against hormone-independent human LoVo cells at 2 mM after 12 hrs by CCK-8 assay. In a few lines:
as §3

Assay [20] deals with K562. The assay can be described thus: Cytotoxicity against human K562 cells at 6 mM after 12 hrs by CCK-8 assay. In a few lines:
as §5

Consider `OC[C@H]1SC(O)[C@H](O)[C@@H](O)[C@@H]1O` (stereo not given in full), for which the Activity in assay [1] was found to be 97%; in [2], 40%; in assay [3] it was 96%; in assay [4], 88%; in assay [5], 90%; in assay [6], 96%. Besides, the Activity in [7] amounted to 45%; in assay [8] it was 54%; in assay [9], 99%; in [10], 70%; in [11], 6%; in assay [12] it was 25%. The Activity in assay [13] was 79%; in [14], 49%; in [15] it was 85%; in assay [16] it was 98%; in assay [17], 98%; in assay [18], 17%. The Activity amounted to 28% in assay [19] and 94% in assay [20].

In the case of `OC[C@@]12CO[C@H](O1)[C@H](O)[C@@H](O)[C@H]2O`, the Activity in [1] was 7%; in assay [2], 5%; in assay [3], 5%; in assay [4] it was 12%; in [5], 4%; in assay [6], 4%. For the same molecule, the Activity amounted to 7% in assay [8]; 4% in [10]; 2% in assay [12]; 23% in assay [13]; 3% in assay [14]; 13% in [15]. Further, the Activity in assay [16] came out at 3%; in [18], 6%; in [19], 9%.

On to `O[C@@H]1[C@@H](O)[C@H](O)[C@]2(CO2)[C@@H](O)[C@H]1O`, for which the Activity turned out to be 26% in [1]; 53% in assay [2]; 20% in [3]; 24% in [4]; 20% in assay [7]; 2% in [9]. Further, the Activity in assay [11] was determined as 6%; in assay [12] it was 46%; in assay [14], 66%; in assay [15], 5%; in assay [16], 7%; in assay [17] it was 36%. The Activity is given as 22% in assay [18] and 26% in assay [20].

For the molecule `OCC1(O)SC[C@@H](O)C(O)C1O` (single isomer, unassigned), the Activity in assay [1] is on record as 55%; in assay [2], 3%; in assay [3], 46%; in assay [4] it was 42%; in assay [5], 30%; in assay [6] it was 44%. Also, the Activity turned out to be 25% in [8]; 48% in assay [9]; 28% in [10]; 7% in assay [12]; 44% in [13]; 2% in assay [14]. The Activity in assay [15] is recorded as 32%; in assay [16] it was 51%; in assay [18], 3%; in assay [19], 28%.
